Bioassay records as filed in PubChem.
GPR7 antagonist: blocks human GPR7 receptor signaling; P48145; GPR7-expressing cells, fluorescence antagonist assay; inhibition, % at 4.4 µM; 1.1% of 290,000 active; AID 1861; in the data active means inhibition above about 16%, passing the limit was not always enough;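 further: cells stimulated with the agonist NPW; 0% = agonist with vehicle and 100% = vehicle without agonist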
Target sequence (P48145 whole entry, looked up): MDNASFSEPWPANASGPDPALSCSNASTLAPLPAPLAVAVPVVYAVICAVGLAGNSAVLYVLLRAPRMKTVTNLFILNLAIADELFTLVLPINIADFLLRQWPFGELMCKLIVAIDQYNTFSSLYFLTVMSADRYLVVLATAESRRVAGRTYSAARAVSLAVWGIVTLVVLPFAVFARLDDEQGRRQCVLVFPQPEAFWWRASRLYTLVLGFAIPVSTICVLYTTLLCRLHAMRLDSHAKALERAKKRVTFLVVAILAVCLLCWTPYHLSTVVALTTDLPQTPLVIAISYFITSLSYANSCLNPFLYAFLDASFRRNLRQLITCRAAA
TAAR1 antag: human TAAR1 antagonism | Q96RJ0 | CHO RD-HGA16 TAAR1, Fluo-8 calcium fluorescence, antagonist | inhibition, % at 3 µM | 1.5% of 360,000 active | AID 624466;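 active means inhibition above a per-plate cutoff, the mean inhibition of test compounds on that plate plus 3 SD, cut at about 49% in these data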;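 further: 0% = DMSO plus EC80 beta-PEA response and 100% = DMSO alone without agonist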
Target sequence (Q96RJ0 whole entry, looked up): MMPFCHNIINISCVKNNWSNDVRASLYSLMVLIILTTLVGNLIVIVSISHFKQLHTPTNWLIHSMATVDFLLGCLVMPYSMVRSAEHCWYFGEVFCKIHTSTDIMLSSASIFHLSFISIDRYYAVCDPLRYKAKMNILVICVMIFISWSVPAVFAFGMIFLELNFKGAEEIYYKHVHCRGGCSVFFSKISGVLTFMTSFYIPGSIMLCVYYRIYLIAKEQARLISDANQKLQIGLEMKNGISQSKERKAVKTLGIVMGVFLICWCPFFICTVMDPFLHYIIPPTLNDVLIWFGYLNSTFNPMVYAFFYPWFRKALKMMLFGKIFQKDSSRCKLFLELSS
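Test system – hTAAR1-expressing CHO RD-HGA16 cells, Gα16-coupled · Reagent – β-PEA at EC80 concentration, post-compound challenge · Compound dosing – 3 µM, single point · Timing – 140 s kinetic read after compound, 140 s after agonist · Detection – Fluo-8 intracellular calcium dye fluorescence, real-time kinetic reads · Control set – DMSO and EC80 PEA controls · Repeats – n of 1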
TAAR1 agonist: agonists of human TAAR1; Q96RJ0; CHO RD-HGA16 TAAR1, Fluo-8 calcium fluorescence; vehicle wells 0%, saturating PEA agonist 100%; activation, % at 3 µM; 0.99% of 360,000 active;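 active means activation above the mean activation of all test compounds in the run plus 3 SD, cut at about 38% in these data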
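Test system: RD-HGA16 (CHO) cells co-expressing Gα16 and hTAAR1 | Doses: Single dose, 3 µM | Schedule: 17-24 h seeding, 75 min 37 °C dye, 30 min RT | Evaluation: % activation from peak over basal fluorescence ratio, DMSO-to-PEA scaled | Technique: Kinetic Fluo-8 calcium fluorescence | Benchmarks: Low control DMSO, high control PEA (EC100)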
OX1R antag-1: antagonists of human orexin 1 receptor (OX1R). O43613. OX1R-expressing cells, FRET antagonist read-out. inhibition, % at 6.6 µM. 1.8% of 330,000 active; in the data active means inhibition mostly above about 38%, no sharp cut-off; inactive means mostly below about 40%;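 further: 0% = agonist challenge alone and 100% = reference antagonist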
CHO parental Ca: signal in parental CHO cells, OX1R antagonist counter-screen. parental CHO-K1, ATP-induced calcium, Fluo-8 fluorescence. inhibition, % at 5.6 µM. 0.63% of 330,000 active;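 active means inhibition above that plate's mean sample inhibition plus 3 SD, cut at about 26% in these data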;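 further: 0% = ATP-challenged DMSO wells and 100% = DMSO wells without ATP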
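Measured by: calcium-sensitive Fluo-8 fluorescence / Test system: CHO parental line / Controls: ATP-challenged DMSO wells low, unchallenged DMSO wells high / Measure: % inhibition / Compound: single nominal dose of 5.6 µM per compound / Replicates: single well per compound, no replicates / Reagent: ATP as calcium-mobilizing challenge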
OX1R antag-2: blocks the human orexin 1 receptor. CHO/OX1R cells, Fluo-8 calcium fluorescence, orexin A. inhibition, % at 5 µM. 0.43% of 330,000 active. AID 434989;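 active means inhibition above its plate's threshold, mean inhibition of all tested compounds on the plate plus 3 SD, cut at about 37% in these data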;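 further: 0% = orexin A challenge wells and 100% = SB-334867-A antagonist wells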
TAAR1 nonsel count: nonselective antagonism, TAAR1 counter-screen; shares compounds with TAAR1 antag; counterscreen cell line, calcium fluorescence, antagonist mode; inhibition, % at 3 µM; 77% of 2,400 active; AID 651780; in the data active means inhibition above about 22%;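 further: CHO-Ga16 host cells stimulated with ATP at an EC80 level; 0% = agonist EC80 plus vehicle and 100% = vehicle without agonist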
TAAR1 ant conf: confirmation of human TAAR1 antagonists | inhibition, % at 3 µM | TAAR1-expressing cells, fluorescence antagonist read-out | 40% of 2,400 active | shares compounds with TAAR1 antag; in the data active means inhibition above about 49%;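 further: CHO-Ga16 host cells challenged with agonist PEA near its EC80; 0% = agonist at EC80 plus vehicle and 100% = vehicle with no agonist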
Ga16 nonsel ag: nonselective Ga16 agonist in TAAR1 antagonist counter-screen; shares compounds with TAAR1 antag; Ga16-expressing cells, calcium fluorescence, agonist counterscreen; activation, % at 3 µM; 18% of 2,400 active; AID 651953; in the data active means activation above about 12%;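 further: 0% = vehicle wells and 100% = saturating stimulus response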
TAAR1 ag counter: activates human TAAR1 in antagonist counter-screen. shares compounds with TAAR1 antag. hTAAR1 cell line, fluorescence activation, agonist mode. activation, % at 3 µM. 2% of 2,400 active. AID 651955; in the data active means activation above about 37%;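 further: CHO cells stably expressing TAAR1 with calcium dye readout; 0% = DMSO vehicle and 100% = full agonist response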
* hit, by the source's call; · = no result shown. The list is not random: actives were taken first. Their share in the collection is about 4.6%.

SMILES | GPR7 antagonist | TAAR1 antag | TAAR1 agonist | OX1R antag-1 | CHO parental Ca | OX1R antag-2 | TAAR1 nonsel count | TAAR1 ant conf | Ga16 nonsel ag | TAAR1 ag counter
CCC(=O)N(CCc1ccccc1C)Cc1cc2ccc(C)cc2[nH]c1=O | 2 | 60* | 20 | 9 | -23 | -44 | 28* | 49* | 11 | 13
COc1ccccc1N(CC(=O)NCCN1CCOCC1)S(=O)(=O)c1ccc(C)cc1 | · | -5 | 1 | 28 | -1 | -9 | · | · | · | ·
C=CCn1c(COc2ccccc2-c2ccccc2)nnc1SCC(=O)NC(=O)NCc1ccco1 | 6 | 19 | 5 | 29 | -2 | 12 | · | · | · | ·
Cc1ccc(C)c(/C=N/Nc2ccccn2)c1 | 7 | 105* | -4 | 27 | -7 | -8 | -2 | 0 | 1 | 0
Cc1ccc(C(=O)Nc2ccc(C)c(S(=O)(=O)Nc3ccccc3Cl)c2)s1 | -14 | 68* | 5 | 33 | -18 | -9 | 20 | 23 | 3 | -1
CN(C(=O)c1cnc(N2CCN(c3ncccn3)CC2)c2ccccc12)c1ccc(Cl)cc1 | -9 | 51* | 14 | 6 | -20 | -34 | 15 | 39 | 8 | 13
C=CCNC(=O)c1ccccc1NC(=O)c1ccc(Cl)c(S(=O)(=O)Nc2ccccc2)c1 | -17 | 55* | 18 | 16 | -7 | -21 | 28* | 46 | 7 | 13
CC(C)c1cc(C(=O)Nc2cccc(C(F)(F)F)c2)no1 | -7 | 3 | 7 | 19 | -4 | -2 | · | · | · | ·
CCOc1ccc(NC(=O)Cn2ncc3ccccc32)cc1 | -2 | 4 | -2 | · | · | · | · | · | · | ·
NC(Cc1ccccc1)C(O)(c1ccccc1)c1ccccc1 (centres undefined) | 8 | 9 | 3 | 4 | -36 | -14 | · | · | · | ·
COc1ccc(-c2cc(C(=O)Nc3c(C)n(C)n(-c4ccccc4)c3=O)c3ccccc3n2)cc1 | -10 | 58* | 15 | 6 | -16 | -35 | 26* | 40 | 8 | 8
COc1ccc(O)c(C(=O)CC(=O)c2ccccc2)c1 | 13 | · | · | 23 | -12 | -21 | · | · | · | ·
O=C(CCC(=O)Nc1ccc(Br)cc1)N/N=C/c1ccccc1F | 0 | 7 | 7 | 10 | -14 | -31 | · | · | · | ·
CC(=O)Nc1cccc(NC(=O)Cc2cccs2)c1 | -15 | 5 | -1 | 6 | -10 | -6 | · | · | · | ·
CN(CCOc1ccc(Cl)cc1)C(=O)c1cc(-c2ccco2)nc2ccccc12 | · | 74* | 15 | 25 | -2 | -13 | 40* | 59* | 9 | 9
CCCCn1nnnc1C(c1ccccc1)N1CCc2ccccc2C1 (centres undefined) | · | 11 | -2 | · | · | · | · | · | · | ·
Cc1ccc2[nH]c(O)c(N=NC(N)=S)c2c1 | 7 | -16 | 0 | 16 | 1 | 1 | · | · | · | ·
CCN=C(NCC)SC1CC(=O)N(c2cccc(OCC)c2)C1=O (centres undefined) | -22 | 71* | 23 | 19 | -17 | -14 | 26* | 50* | 11 | 12
CCC(=O)N1CCN(c2ccccc2NC(=O)c2ccc(-c3cccc([N+](=O)[O-])c3)o2)CC1 | -15 | 55* | 12 | 12 | -23 | -23 | 26* | 50* | 6 | 2
CCOc1ccc(NC(=O)CN(C)C(=O)c2cc(-c3ccncc3)nc3ccccc23)cc1OCC | · | 67* | 8 | 12 | -18 | -16 | 30* | 43 | 7 | 7
CCCOc1ccc(F)cc1-c1cc(C(=O)NCc2ccco2)[nH]n1 | · | 17 | 0 | · | · | · | · | · | · | ·
O=C(Nc1cccnc1)c1cc2c(s1)-c1ccccc1OC2 | 15 | 11 | 6 | 15 | 37 | 31 | · | · | · | ·
O=C([C@H](Cc1ccccc1)NS(=O)(=O)c1ccc(Cl)cc1)N1CC[C@@]2(O)CCCC[C@H]2C1 | 1 | 56* | 26 | 22 | -23 | -30 | 24* | 46 | 8 | 9
O=C(N/C(=C\c1ccc([N+](=O)[O-])cc1)C(=O)N1CCOCC1)c1ccccc1 | -15 | -8 | 6 | 21 | -19 | -10 | · | · | · | ·
CN1CC(c2ccccc2)Oc2ccccc2C1=S (centres undefined) | · | -7 | 3 | 7 | -9 | -11 | · | · | · | ·
SMILES | GPR7 antagonist | TAAR1 antag | TAAR1 agonist | OX1R antag-1 | CHO parental Ca | OX1R antag-2 | TAAR1 nonsel count | TAAR1 ant conf | Ga16 nonsel ag | TAAR1 ag counter
Cc1cc(OCC(=O)OCC(=O)Nc2cc(S(=O)(=O)N3CCOCC3)ccc2Cl)ccc1Cl | · | 64* | 17 | 3 | -1 | 11 | 36* | 43 | 14* | 12
O=C(N/N=C/c1ccc2ccccc2c1)c1ccc(COc2ccc3c(c2)CCC3)o1 | -17 | -4 | 3 | 35 | -3 | -35 | · | · | · | ·
Cn1cc(C(=O)Nc2ccc(Cl)c(Cl)c2)cn1 | · | -11 | 11 | 9 | -5 | -1 | · | · | · | ·
Brc1ccccc1-c1nc2c3ccccc3ncn2n1 | · | 53* | 9 | 21 | -30 | -17 | 13 | 14 | 10 | 15
Cc1c(C(=O)NCc2ccc3c(c2)cc(C)n3C)cccc1[N+](=O)[O-] | -22 | 67* | 10 | 2 | -5 | -42 | 30* | 51* | 7 | 8
CCC(C)NC(=O)Cn1c(=O)n(CCCCCC(=O)Nc2ccccc2)c(=O)c2sccc21 (centres undefined) | 4 | 4 | -1 | 7 | -11 | -18 | · | · | · | ·
CCOC(=O)c1sc(NC(=O)C2C3C=CC(C3)C2C(=O)O)nc1C (centres undefined) | 1 | -8 | 4 | 10 | 1 | -1 | · | · | · | ·
C/C(=N\NC(=O)NC1CCCCC1)c1ccco1 | 6 | -27 | 2 | 10 | -7 | -11 | · | · | · | ·
O=C(COC(=O)c1ccc(O)cc1)Nc1cc(S(=O)(=O)N2CCCCCC2)ccc1Cl | · | 62* | 13 | · | · | · | 38* | 52* | 10 | 15
O=C(NCC1CCCO1)c1cc2c([nH]c3ccccc32)c(-c2cccc(Br)c2)n1 (centres undefined) | -2 | 75* | 2 | 22 | -5 | -3 | 34* | 58* | 5 | 7
